From ChEMBL document CHEMBL4428035, “Urea derivates of ursolic, oleanolic and maslinic acid induce apoptosis and are selective cytotoxic for several human tumor cell lines” (Eur J Med Chem, 2016)
Calls of active or inactive are those of the source. The rule behind the calls is not given here.

How the values were obtained:
MCF7 = assay: Cytotoxicity against human MCF7 cells assessed as reduction in cell proliferation after 96 hrs by sulforhodamine B assay; assay type: functional, cell-based; details: MCF7, 96 h
HT-29 = assay: Cytotoxicity against human HT-29 cells assessed as reduction in cell proliferation after 96 hrs by sulforhodamine B assay; assay type: functional, cell-based; details: HT-29, 96 h
518A2 = assay: Cytotoxicity against human 518A2 cells assessed as reduction in cell proliferation after 96 hrs by sulforhodamine B assay; assay type: functional, cell-based; details: 518A2, 96 h
A2780 [1] = assay: Cytotoxicity against human A2780 cells assessed as reduction in cell proliferation after 96 hrs by sulforhodamine B assay; assay type: functional, cell-based; details: A2780, 96 h
SW-1736 = assay: Cytotoxicity against human SW1736 cells assessed as reduction in cell proliferation after 96 hrs by sulforhodamine B assay; assay type: functional, cell-based; details: SW-1736, 96 h
A549 = assay: Cytotoxicity against human A549 cells assessed as reduction in cell proliferation after 96 hrs by sulforhodamine B assay; assay type: functional, cell-based; details: A549, 96 h
NIH3T3 = assay: Cytotoxicity against mouse NIH/3T3 cells assessed as reduction in cell proliferation after 96 hrs by sulforhodamine B assay; assay type: ADME, cell-based; details: NIH3T3, 96 h
FaDu = assay: Cytotoxicity against human FADU cells assessed as reduction in cell proliferation after 96 hrs by sulforhodamine B assay; assay type: functional, cell-based
A2780 [2] = assay: Cell cycle arrest in human A2780 cells assessed as increase in S phase at 10 uM after 24 hrs by FACS analysis; assay type: functional, cell-based
How it was run: (§1)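 Living A2780 cells treated with 10 µM test agent for 24 h and 48 h, then examined for cell-cycle distribution by FACS. Phase populations (Sub-G1, G1/G0, S, G2/M) were quantified by model fitting and expressed as arithmetic means of the population distribution (%).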

A2780 [3] = assay: Induction of apoptosis in human A2780 cells assessed as viable cells at 10 uM after 24 hrs by Annexin V/propidium iodide staining based flow cytometry relative to control; assay type: functional; details: A2780, 24 h, read-out: Activity
How it was run: (§2)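 Annexin V/propidium iodide staining of A2780 cells exposed to 10 µM compound for 24 h and 48 h, read by flow cytometry. Viable, apoptotic, necrotic and secondary-necrotic fractions were reported as relative changes versus untreated control (%).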

A2780 [4] = assay: Cell cycle arrest in human A2780 cells assessed as decrease in G1/G0 phase at 10 uM after 48 hrs by FACS analysis; assay type: functional, cell-based; how it was run: as §1
A2780 [5] = assay: Induction of apoptosis in human A2780 cells assessed as secondary necrotic cells at 10 uM after 24 hrs by Annexin V/propidium iodide staining based flow cytometry relative to control; assay type: functional; how it was run: as §2
A2780 [6] = assay: Induction of apoptosis in human A2780 cells assessed as apoptotic cells at 10 uM after 24 hrs by Annexin V/propidium iodide staining based flow cytometry relative to control; assay type: functional; how it was run: as §2
A2780 [7] = assay: Cell cycle arrest in human A2780 cells assessed as decrease in G1/G0 phase at 10 uM after 24 hrs by FACS analysis; assay type: functional, cell-based; how it was run: as §1
A2780 [8] = assay: Cell cycle arrest in human A2780 cells assessed as decrease in G2/M phase at 10 uM after 24 hrs by FACS analysis; assay type: functional, cell-based; how it was run: as §1
A2780 [9] = assay: Cell cycle arrest in human A2780 cells assessed as increase in subG1 phase at 10 uM after 48 hrs by FACS analysis; assay type: functional, cell-based; how it was run: as §1
A2780 [10] = assay: Induction of apoptosis in human A2780 cells assessed as necrotic cells at 10 uM after 24 hrs by Annexin V/propidium iodide staining based flow cytometry relative to control; assay type: functional; how it was run: as §2
A2780 [11] = assay: Cell cycle arrest in human A2780 cells assessed as decrease in S phase at 10 uM after 48 hrs by FACS analysis; assay type: functional, cell-based; how it was run: as §1

| SMILES | EC50 (MCF7) [µM] | EC50 (HT-29) [µM] | EC50 (518A2) [µM] | EC50 (A2780 [1]) [µM] | EC50 (SW-1736) [µM] | EC50 (A549) [µM] | EC50 (NIH3T3) [µM] | EC50 (FaDu) [µM] | Activity (A2780 [2]) | change in viable cells vs control (%) at 10 µM (A2780 [3]) [%] | Activity (A2780 [4]) | Activity (A2780 [5]) [%] | Activity (A2780 [6]) [%] | Activity (A2780 [7]) | Activity (A2780 [8]) | Activity (A2780 [9]) | Activity (A2780 [10]) [%] | Activity (A2780 [11]) |
| --- | --- | --- | --- | --- | --- | --- | --- | --- | --- | --- | --- | --- | --- | --- | --- | --- | --- | --- |
| CC(=O)O[C@H]1C[C@]2(C)[C@H]3CC=C4[C@@H]5[C@@H](C)[C@H](C)CC[C@]5(NC(=O)Nc5ccccc5)CC[C@@]4(C)[C@]3(C)CC[C@H]2C(C)(C)[C@H]1OC(C)=O | 19.6 | 16 | 2.5 | 1.5 | 6.8 | 12.4 | > 120 |  |  |  |  |  |  |  |  |  |  |  |
| CC(=O)O[C@@H]1C[C@]2(C)[C@H]3CC=C4[C@@H]5CC(C)(C)CC[C@]5(C(=O)Nc5ccccc5)CC[C@@]4(C)[C@]3(C)CC[C@H]2C(C)(C)[C@H]1OC(C)=O | 3.1 | 2.9 | 0.7 |  | 2.9 | 9.5 | 16 | 1.4 |  |  |  |  |  |  |  |  |  |  |
| CC(=O)O[C@H]1C[C@]2(C)[C@H]3CC=C4[C@@H]5CC(C)(C)CC[C@]5(NC(=O)Oc5ccccc5)CC[C@@]4(C)[C@]3(C)CC[C@H]2C(C)(C)[C@H]1OC(C)=O | 5.8 | 8.5 | 4.4 | 2.4 | 7.3 | 8.5 | 15.4 |  | Active | -4 | Active | 3 | 2 | Active | Active | Active | -1 | Active |
| CO[C@@H]1C[C@]2(C)[C@H]3CC=C4[C@@H]5CC(C)(C)CC[C@]5(C(=O)NCc5ccccc5)CC[C@@]4(C)[C@]3(C)CC[C@H]2C(C)(C)[C@H]1O | 11.7 | 10.6 | 12.6 |  | 18.1 | 21.5 | 11.9 | 11.4 |  |  |  |  |  |  |  |  |  |  |
| CC(=O)O[C@@H]1C[C@]2(C)[C@H]3CC=C4[C@@H]5CC(C)(C)CC[C@]5(C(=O)NCCc5ccccc5)CC[C@@]4(C)[C@]3(C)CC[C@H]2C(C)(C)[C@H]1OC(C)=O | 5.8 | 6.1 | 1.2 |  | 5.2 | 9.2 | 9.5 | 2.8 |  |  |  |  |  |  |  |  |  |  |
| CC1(C)CC[C@]2(C(=O)NCc3ccccc3)CC[C@]3(C)C(=CC[C@@H]4[C@@]5(C)C[C@@H]6O[C@@H]6C(C)(C)[C@@H]5CC[C@]43C)[C@@H]2C1 | 8.6 | 26.6 | 15.7 | 8.6 | > 30 | 25.8 | 20.5 | > 30 |  |  |  |  |  |  |  |  |  |  |
| CC(=O)O[C@H]1C[C@]2(C)[C@H]3CC=C4[C@@H]5CC(C)(C)CC[C@]5(C(=O)Nc5ccccc5)CC[C@@]4(C)[C@]3(C)CC[C@H]2C(C)(C)[C@H]1OC(C)=O | 1.8 | 2.6 | 2 | 1.3 | 2.7 | 4.9 | > 60 |  |  |  |  |  |  |  |  |  |  |  |
| CC(=O)O[C@H]1C[C@]2(C)[C@H]3CC=C4[C@@H]5[C@@H](C)[C@H](C)CC[C@]5(NC(=O)Oc5ccccc5)CC[C@@]4(C)[C@]3(C)CC[C@H]2C(C)(C)[C@H]1OC(C)=O | 23.3 | 7.6 | 3.1 | 1.6 | 5.5 | 10.1 | > 30 |  |  |  |  |  |  |  |  |  |  |  |
| CC(=O)O[C@H]1C[C@]2(C)[C@H]3CC=C4[C@@H]5[C@@H](C)[C@H](C)CC[C@]5(C(=O)Nc5ccccc5)CC[C@@]4(C)[C@]3(C)CC[C@H]2C(C)(C)[C@H]1OC(C)=O | 16.4 | 7.3 | 3.4 | 3.3 | 4.4 | 8.9 | > 60 |  |  |  |  |  |  |  |  |  |  |  |
| CC1(C)CC[C@]2(C(=O)NCc3ccccc3)CC[C@]3(C)C(=CC[C@@H]4[C@@]5(C)C[C@H]6OC(C)(C)O[C@@H]6C(C)(C)[C@@H]5CC[C@]43C)[C@@H]2C1 | 14.6 | 25.9 | 29.8 | 12.9 | > 30 | 26.4 | 21.6 | > 30 |  |  |  |  |  |  |  |  |  |  |
| CC(=O)O[C@@H]1C[C@]2(C)[C@H]3CC=C4[C@@H]5CC(C)(C)CC[C@]5(C(=O)O)CC[C@@]4(C)[C@]3(C)CC[C@H]2C(C)(C)[C@H]1OC(C)=O | 16.6 |  | 23.1 |  |  |  |  | 17.8 |  |  |  |  |  |  |  |  |  |  |
